From the array DNA melting data of Ke et al. (doi:10.1101/2024.01.08.574731)

Experiments:
[1] = folding enthalpy; higher = less favourable; fluorescence melt of hairpins on a sequencing array, two-state fit; details: sodium 0.088 M
Procedure, shortened: (§1)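 Melting temperature and folding enthalpy were obtained by bootstrapped two-state fitting. Fits used Cy3 fluorescence of library hairpins with annealed Cy3 and quencher oligos on a sequenced MiSeq flow cell, imaged in 50 mM Na-HEPES pH 8.0, 25 mM NaCl in 2.5 °C steps up to 60 °C and normalised to pre-quench Cy3 and control constructs. Four replicates were combined by inverse-variance weighting, and fitted temperatures were raised by 9.35 °C to match UV melts.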

[2] = melting temperature; fluorescence melt of hairpins on a sequencing array, two-state fit, raised by 9.35 °C to match UV melts; details: sodium 0.088 M
Procedure, shortened: as §1

Row | Sequence | folding enthalpy [1] [kcal/mol] | Tm [2] [°C]
1 | GATACCGGAAACGGTACC (.(((((....))))).) | -13.6 | 38.8
2 | GATACGACGAAAGTCATC (((..(((....)))))) | -10.6 | 24.6
3 | GATACGGGAAACTGTATC (((((.(....).))))) | -37.1 | 43.8
4 | GATACTGGAAACAGTATC (((((((....))))))) | -40.4 | 54.6
5 | GATACTGGAAACGGTATC (((((.(....).))))) | -30.4 | 42.7
6 | GATAGAGGAAACTCTGTC ((.((((....)))).)) | -32.1 | 38
7 | GATAGCGAAAGCTATATC ((((((....)))..))) | -14.3 | 46.6
8 | GATAGCGAAAGCTATC ((((((....)))))) | -33 | 61.3
9 | GATAGCGAAAGCTCAATC ((((((....)))..))) | -10.4 | 21.7
10 | GATAGCGAAAGCTCTATC ((((((....)))..))) | -11.1 | 26.4
11 | GATAGCGAAAGCTTCATC ((((((....)))..))) | -12 | 28.3
12 | GATAGCGGAAACGCTACC (.(((((....))))).) | -12.1 | 40.4
13 | GATAGCGGAAACGCTGTC ((.((((....)))).)) | -25 | 52.2
14 | GATAGGCGAAAGCCCATC (((.(((....))).))) | -13.8 | 37.7
15 | GATAGGCGAAAGCCGATC (((.(((....))).))) | -16.8 | 55.5
16 | GATAGGGCGAAAGCCATC (((..(((....)))))) | -9.11 | 31.2
17 | GATAGGGGAAACCTTATC ((((.((....)).)))) | -25.5 | 33.6
18 | GATAGGGGAAACTCTATC (((((.(....).))))) | -31.2 | 35.7
19 | GATATAGAAATATATC ((((((....)))))) | -15 | 31.8
20 | GATATCCGAAAGGAATC (((.(((....)))))) | -12.9 | 30.2
21 | GATATCGGAAACGATACC (.(((((....))))).) | -17.3 | 33.7
22 | GATATCGGAAACGATGTC ((.((((....)))).)) | -30.7 | 46.7
23 | GATATGCGAAAGCAATC (((.(((....)))))) | -10.7 | 30
24 | GATATGCGAAAGCAGATC (((.(((....))).))) | -30.3 | 53.3

Row | Sequence | folding enthalpy [1] [kcal/mol] | Tm [2] [°C]
25 | GATATGGGAAACCATATC (((((((....))))))) | -37.5 | 53.3
26 | GATATTACGAAAGTAATC (((..(((....)))))) | -11.6 | 34.7
27 | GATATTGGAAACGATATC (((((.(....).))))) | -33 | 36.2
28 | GATCAAAAGGTTGATC ((((((....)))))) | -23.9 | 36.1
29 | GATCAAAATTTTGATC ((((((....)))))) | -40.1 | 48.3
30 | GATCAAACAATTGATC ((((((....)))))) | -22.6 | 37.1
31 | GATCAAACCTTGATC ((((((...)))))) | -29.1 | 40.9
32 | GATCAAACGCTTGATC ((((((....)))))) | -29.5 | 41.5
33 | GATCAAACTTTTGATC ((((((....)))))) | -27.9 | 45.9
34 | GATCAAAGAATTGATC ((((((....)))))) | -21.8 | 40
35 | GATCAAAGAGTTGATC ((((((....)))))) | -21.3 | 37.2
36 | GATCAAAGCTTTGATC ((((((....)))))) | -57.4 | 50.8
37 | GATCAAAGGTTTGATC ((((((....)))))) | -32.4 | 44.8
38 | GATCAAATAATTGATC ((((((....)))))) | -27.9 | 34.7
39 | GATCAAATATTGATC ((((((...)))))) | -32.8 | 40.2
40 | GATCAAATGGTTGATC ((((((....)))))) | -28.5 | 39.6
41 | GATCAAATTATTGATC ((((((....)))))) | -27.7 | 41.4
42 | GATCAACAGTTGATC ((((((...)))))) | -40.3 | 41.7
43 | GATCAACCGCTTGATC ((((((....)))))) | -34.4 | 44.2
44 | GATCAACCGTTTGATC ((((((....)))))) | -35.2 | 42.8
45 | GATCAACCTTTGATC ((((((...)))))) | -32.4 | 42
46 | GATCAACGAAAGTTTATC (((.(((....))).))) | -28 | 32.5
47 | GATCAACGACTTGATC ((((((....)))))) | -32.3 | 40.7
48 | GATCAACGCATTGATC ((((((....)))))) | -34.6 | 46.2

Row | Sequence | folding enthalpy [1] [kcal/mol] | Tm [2] [°C]
49 | GATCAACGCTTGATC ((((((...)))))) | -31.4 | 42
50 | GATCAACTACTTGATC ((((((....)))))) | -32.5 | 41.8
51 | GATCAACTATTGATC ((((((...)))))) | -30.4 | 41
52 | GATCAACTCATTGATC ((((((....)))))) | -33.8 | 44.6
53 | GATCAAGAACTTGATC ((((((....)))))) | -38.4 | 49.2
54 | GATCAAGAAGTTGATC ((((((....)))))) | -28.2 | 43.9
55 | GATCAAGACCTTGATC ((((((....)))))) | -40.2 | 50.1
56 | GATCAAGAGCTTGATC ((((((....)))))) | -38.2 | 42.2
57 | GATCAAGATCTTGATC ((((((....)))))) | -47.1 | 49.9
58 | GATCAAGCACTTGATC ((((((....)))))) | -38.4 | 50.4
59 | GATCAAGCGTTGATC ((((((...)))))) | -29.6 | 40.2
60 | GATCAAGCTATTGATC ((((((....)))))) | -40.8 | 50.2
61 | GATCAAGGAAACCTGATC (((((.(....).))))) | -29.1 | 35.6
62 | GATCAAGGAGTTGATC ((((((....)))))) | -29.5 | 45.3
63 | GATCAAGGCATTGATC ((((((....)))))) | -34.5 | 50.5
64 | GATCAAGGCTTGATC ((((((...)))))) | -49.3 | 47.8
65 | GATCAAGGGTTTGATC ((((((....)))))) | -26.2 | 43
66 | GATCAAGTATTTGATC ((((((....)))))) | -37.8 | 50.3
67 | GATCAATGAATTGATC ((((((....)))))) | -34.6 | 46.3
68 | GATCAATGGATTGATC ((((((....)))))) | -28.3 | 45.2
69 | GATCAATGTCTTGATC ((((((....)))))) | -27.9 | 43.5
70 | GATCAATTGATTGATC ((((((....)))))) | -36.5 | 47.2
71 | GATCAATTGGTTGATC ((((((....)))))) | -40.5 | 45.8
72 | GATCAATTGTTGATC ((((((...)))))) | -30.6 | 41.5

Row | Sequence | folding enthalpy [1] [kcal/mol] | Tm [2] [°C]
73 | GATCAATTTTTGATC ((((((...)))))) | -33.6 | 45.9
74 | GATCACAAAAGTGATC ((((((....)))))) | -36.8 | 54.7
75 | GATCACAACAGTGATC ((((((....)))))) | -41.7 | 58.7
76 | GATCACAACGGTGATC ((((((....)))))) | -38.7 | 56
77 | GATCACACAAGTGATC ((((((....)))))) | -42.4 | 56.2
78 | GATCACACCCGTGATC ((((((....)))))) | -35.2 | 57.8
79 | GATCACACTGTGATC ((((((...)))))) | -41.8 | 55.6
80 | GATCACAGAGGTGATC ((((((....)))))) | -27.4 | 55.9
81 | GATCACAGAGTGATC ((((((...)))))) | -35 | 60.8
82 | GATCACAGCGGTGATC ((((((....)))))) | -29.1 | 56.3
83 | GATCACAGGGGTGATC ((((((....)))))) | -33.6 | 56.2
84 | GATCACAGTCGTGATC ((((((....)))))) | -44.9 | 56.2
85 | GATCACATGAGTGATC ((((((....)))))) | -42.1 | 55.7
86 | GATCACATTCGTGATC ((((((....)))))) | -39.2 | 59.4
87 | GATCACATTGGTGATC ((((((....)))))) | -40.1 | 56.7
88 | GATCACCAGCGTGATC ((((((....)))))) | -43.3 | 53.8
89 | GATCACCCAAGTGATC ((((((....)))))) | -46.8 | 55.7
90 | GATCACCCCCGTGATC ((((((....)))))) | -36 | 55
91 | GATCACCCCGTGATC ((((((...)))))) | -43.2 | 57.5
92 | GATCACCCGAAAGGGATC (((..(((....)))))) | -14 | 35.5
93 | GATCACCCTAGTGATC ((((((....)))))) | -38.9 | 58.9
94 | GATCACCCTCGTGATC ((((((....)))))) | -43.6 | 55.8
